# Test results reported in ChEMBL document CHEMBL4251573, “Synthesis and biological evaluation of N-substituted 3-oxo-1,2,3,4-tetrahydro-quinoxaline-6-carboxylic acid derivatives as tubulin polymerization inhibitors” (Eur J Med Chem, 2018).
# The source made the active and inactive calls. The rule behind the calls is not given here.
# What was measured:
# [1] = target: Tubulin; assay: Inhibition of tubulin (unknown origin) polymerization after 40 mins by fluorescence assay; assay type: protein-complex assay, Homo sapiens
# Method in brief: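 Fluorescence-based kit assay. Compounds, in duplicate, were warmed 1 min at 37 °C, then cold tubulin mix was added (2 mg/mL tubulin in 80 mM PIPES pH 6.9, 2.0 mM MgCl2, 0.5 mM EGTA, 1.0 mM GTP, 15% glycerol). Assembly was read at ex 360/em 450 nm each minute for 1 h at 37 °C; 0.1% DMSO vehicle. IC50 is the concentration halving assembly extent at 40 min, from four concentrations.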
# [2] = tested on: HeLa; assay: Induction of apoptosis in human HeLa cells assessed as membrane blebbing at 0.10 to 0.20 uM by microscopic method; assay type: functional, cell-based
# Method in brief: (§1)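 Morphology of HeLa cells was examined by light microscopy after 24 h exposure to 0.10, 0.15 or 0.20 μM, or 0.1% DMSO, alongside the annexin V/PI experiment.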
# [3] = tested on: HeLa; assay: Cell cycle arrest in human HeLa cells assessed as accumulation at sub G1 phase at 0.15 uM after 24 hrs by propidium iodide staining-based flow cytometric method (reference value: 7.6%); assay type: functional
# [4] = tested on: HeLa; assay: Induction of apoptosis in human HeLa cells assessed as necrotic cells at 0.10 uM after 24 hrs by annexin V-FITC/propidium iodide staining-based flow cytometric method (reference value: 0.15%); assay type: functional
# [5] = tested on: HeLa; assay: Disruption of microtubule network in human HeLa cells after 24 hrs by Hoechst 33342 staining-based immunofluorescence microscopic method; assay type: cell-based
# Method in brief: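 HeLa cells were plated at 4000 per well for 24 h, then exposed for 24 h to vehicle or drug (0.1-0.2 μM). Fixation was 4% paraformaldehyde, 10 min, 4 °C, then 0.1% Triton X-100, 5 min, and 1% BSA block, 1 h. Staining used anti-α-tubulin (1:100, 12 h, 4 °C), then FITC anti-mouse IgG (1:100, 30 min, 37 °C), with Hoechst 33342 for nuclei. Imaged by fluorescence microscopy.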
# [6] = tested on: HeLa; assay: Cell cycle arrest in human HeLa cells assessed as accumulation at sub G1 phase at 0.10 uM after 24 hrs by propidium iodide staining-based flow cytometric method (reference value: 7.6%); assay type: functional
# [7] = tested on: HeLa; assay: Induction of apoptosis in human HeLa cells assessed as plasmatorrhexis at 0.10 to 0.20 uM by microscopic method; assay type: functional, cell-based; method in brief: as §1
# [8] = tested on: K562; assay: Antiproliferative activity against human K562 cells after 72 hrs by MTT assay; assay type: functional, cell-based; details: K562, 72 h
# Method in brief: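 K562 cells were grown in RPMI 1640 with 10% FBS at 37 °C in 5% CO2, then seeded at 4000-6000 cells/well. Quadruplicate wells were exposed to drug for 72 h, with final DMSO below 0.1%. After 4 h with MTT, solubilizer (10% SDS, 5% isobutyl alcohol, 0.01 M HCl) was added for 12 h, then OD read at 490 nm. IC50 came from at least five concentrations; mean and SD of at least three experiments.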
# [9] = tested on: HeLa; assay: Cell cycle arrest in human HeLa cells assessed as accumulation at S phase at 0.20 uM after 24 hrs by propidium iodide staining-based flow cytometric method (reference value: 10.3%); assay type: functional
# [10] = tested on: HeLa; assay: Cell cycle arrest in human HeLa cells assessed as accumulation at G2/M phase at 0.20 uM after 24 hrs by propidium iodide staining-based flow cytometric method (reference value: 19.9%); assay type: functional
# [11] = tested on: HeLa; assay: Cell cycle arrest in human HeLa cells assessed as accumulation at G0/G1 phase at 0.15 uM after 24 hrs by propidium iodide staining-based flow cytometric method (reference value: 62.2%); assay type: functional
# [12] = tested on: HeLa; assay: Cell cycle arrest in human HeLa cells assessed as accumulation at sub G1 phase at 0.20 uM after 24 hrs by propidium iodide staining-based flow cytometric method (reference value: 7.6%); assay type: functional
# [13] = tested on: HeLa; assay: Cell cycle arrest in human HeLa cells assessed as accumulation at G2/M phase after 24 hrs by propidium iodide staining-based flow cytometric method; assay type: functional
# [14] = tested on: HeLa; assay: Induction of apoptosis in human HeLa cells assessed as late apoptotic cells at 0.10 uM after 24 hrs by annexin V-FITC/propidium iodide staining-based flow cytometric method (reference value: 0.15%); assay type: functional
# [15] = tested on: HeLa; assay: Cell cycle arrest in human HeLa cells assessed as accumulation at G2/M phase at 0.10 uM after 24 hrs by propidium iodide staining-based flow cytometric method (reference value: 19.9%); assay type: functional
# [16] = tested on: HeLa; assay: Induction of apoptosis in human HeLa cells assessed as necrotic cells at 0.20 uM after 24 hrs by annexin V-FITC/propidium iodide staining-based flow cytometric method (reference value: 0.15%); assay type: functional
# [17] = tested on: HeLa; assay: Induction of apoptosis in human HeLa cells assessed as viable cells at 0.20 uM after 24 hrs by annexin V-FITC/propidium iodide staining-based flow cytometric method (reference value: 97.39%); assay type: functional; details: read-out: Activity
# [18] = tested on: HeLa; assay: Induction of apoptosis in human HeLa cells assessed as viable cells at 0.15 uM after 24 hrs by annexin V-FITC/propidium iodide staining-based flow cytometric method (reference value: 97.39%); assay type: functional; details: read-out: Activity
# [19] = tested on: HeLa; assay: Antiproliferative activity against human HeLa cells after 72 hrs by MTT assay; assay type: functional, cell-based
# Method in brief: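 HeLa and SMMC-7721 cells in log phase were seeded at 4000-6000 cells/well. After 24 h, quadruplicate wells were treated with a series of concentrations for 72 h. DMSO stocks were 5 mmol/L, with final DMSO below 0.1%. MTT (10 mg/mL in PBS) was added for 4 h, medium replaced with DMSO, and OD read at 490 nm. IC50 came from at least five concentrations; mean and SD of at least three independent experiments.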
# [20] = tested on: HeLa; assay: Cell cycle arrest in human HeLa cells assessed as accumulation at S phase at 0.10 uM after 24 hrs by propidium iodide staining-based flow cytometric method (reference value: 10.3%); assay type: functional
# [21] = tested on: HeLa; assay: Induction of apoptosis in human HeLa cells after 24 hrs by annexin V-FITC/propidium iodide staining-based flow cytometric method; assay type: functional, cell-based
# [22] = tested on: HeLa; assay: Induction of apoptosis in human HeLa cells assessed as viable cells at 0.10 uM after 24 hrs by annexin V-FITC/propidium iodide staining-based flow cytometric method (reference value: 97.39%); assay type: functional; details: read-out: Activity
# [23] = tested on: HeLa; assay: Cell cycle arrest in human HeLa cells assessed as accumulation at G0/G1 phase at 0.10 uM after 24 hrs by propidium iodide staining-based flow cytometric method (reference value: 62.2%); assay type: functional
# [24] = tested on: HeLa; assay: Induction of apoptosis in human HeLa cells assessed as early apoptotic cells at 0.15 uM after 24 hrs by annexin V-FITC/propidium iodide staining-based flow cytometric method (reference value: 2.31%); assay type: functional
# [25] = tested on: HeLa; assay: Cell cycle arrest in human HeLa cells assessed as accumulation at G2/M phase at 0.15 uM after 24 hrs by propidium iodide staining-based flow cytometric method (reference value: 19.9%); assay type: functional
# [26] = tested on: HeLa; assay: Cell cycle arrest in human HeLa cells assessed as accumulation at sub G1 phase at 0.25 uM after 24 hrs by propidium iodide staining-based flow cytometric method (reference value: 7.6%); assay type: functional
# [27] = tested on: HeLa; assay: Induction of apoptosis in human HeLa cells assessed as early apoptotic cells at 0.20 uM after 24 hrs by annexin V-FITC/propidium iodide staining-based flow cytometric method (reference value: 2.31%); assay type: functional
smiles,measurement,setting,value
COC(=O)c1ccc2c(c1)NC(=O)CN2C(=O)c1cc(OC)c(OC)c(OC)c1,IC50,[1],3970 nM
same,Activity,[2],Active
same,Activity,[3],31.6%
same,Activity,[4],3.9%
same,Activity,[5],Dose-dependent effect
same,Activity,[6],13.1%
same,Activity,[7],Active
same,IC50,[8],164 nM
same,Activity,[9],8%
same,Activity,[10],40.4%
same,Activity,[11],30.6%
same,Activity,[12],32.9%
same,Activity,[13],Dose-dependent effect
same,Activity,[14],7.87%
same,Activity,[15],21.8%
same,Activity,[16],6.36%
same,viability at 0.2 µM,[17],62.2%
same,viability at 0.15 µM,[18],69.7%
same,IC50,[19],126 nM
same,Activity,[20],9.9%
same,Activity,[21],Dose-dependent effect
same,viability at 0.1 µM,[22],76.1%
same,Activity,[23],55.2%
same,Activity,[24],16.5%
same,Activity,[25],29.2%
same,Activity,[26],33.1%
same,Activity,[27],17.05%
